B1: Osa-1-4 twister ribozyme (parent)
chain: CCGCCUAACACUGCCAAUGCCGGUCCCAAGCCCGGAUAAAAGUGGAGGGGGCGG

Variants of: B1
Test: self-cleavage, relative activity (ratio to wild type); higher = more cleavage; co-transcriptional
Procedure, shortened: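 Values are relative activity: the fraction cleaved, normalised to wild type. A doped DNA template for a 54-nucleotide twister ribozyme from Oryza sativa had 97 % wild-type base and 1 % of each other base at the 48 positions downstream of the cleavage site. The RNA was transcribed in vitro for 2 h at 37 °C so that it could cleave itself co-transcriptionally, then sequenced deeply, with cleavage status scored from the presence or absence of upstream sequence in reads.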

Variant	self-cleavage
CCGCCUAAGACUGCCAAUGCCGGUCCCAAGCCCGGAUAAAAUUGGAGGGGGCGG [C9G G42U]	0.05
CCGCCUAAGACUGCCAAUGCCGGUCCCAAGCCCGGAUAAAACUGGAGGGGGCGG [C9G G42C]	0.07
CCGCCUAAGACUGCCAAUGCCGGUCCCAAGCCCGGAUAAAAAUGGAGGGGGCGG [C9G G42A]	0.11
CCGCCUAAGACUGCCAAUGCCGGUCCCAAGCCCGGAUAAAAGUGGAGGUGGCGG [C9G G49U]	0.09
CCGCCUAAGACUGCCAAUGCCGGUCCCAAGCCCGGAUAAAAGUGGAGGCGGCGG [C9G G49C]	0.06
CCGCCUAAGACUGCCAAUGCCGGUCCCAAGCCCGGAUAAAAGUGGAGGAGGCGG [C9G G49A]	0.09
CCGCCUAAAACUGCCAAUGCCGGUCCCAAGCCCGGAUAAAAGUGGAGGCGGCGG [C9A G49C]	0.02
CCGCCUAAAACUGCCAAUGCCGGUCCCAAGCCCGGAUAAAAGUGGAGGAGGCGG [C9A G49A]	0.04
CCGCCUAAAACUGCCAAUGCCGGUCCCAAGCCCGGAUAAAAGUGGAGGUGGCGG [C9A G49U]	0.03
CCGCCUAAGACUGCCAAUGCCGGUCCCAAGCCCGGAUAAAAGUGGAGGGGGCCG [C9G G53C]	0.05
CCGCCUAAGACUGCCAAUGCCGGUCCCAAGCCCGGAUAAAAGUGGAGGGGGCAG [C9G G53A]	0.48
CCGCCUAAGACUGCCAAUGCCGGUCCCAAGCCCGGAUAAAAGUGGAGGGGGCUG [C9G G53U]	0.14
CCGCCUAAGACUGCCAAUGCCGGUCCCAAGCCCGGAUAAAAGUGGAGGGUGCGG [C9G G50U]	0.84
CCGCCUAAGACUGCCAAUGCCGGUCCCAAGCCCGGAUAAAAGUGGAGGGAGCGG [C9G G50A]	0.48
CCGCCUAAGACUGCCAAUGCCGGUCCCAAGCCCGGAUAAAAGUGGAGGGCGCGG [C9G G50C]	0.59
CCGCCUAAAACUGCCAAUGCCGGACCCAAGCCCGGAUAAAAGUGGAGGGGGCGG [C9A U24A]	0.04
CCGCCUAAAACUGCCAAUGCCGGCCCCAAGCCCGGAUAAAAGUGGAGGGGGCGG [C9A U24C]	0.07
CCGCCUAAAACUGCCAAUGCCGGGCCCAAGCCCGGAUAAAAGUGGAGGGGGCGG [C9A U24G]	0.07
CCGCCUAAAACUGCCAAUGCCGGUCCCAAGCCCGGAUAAAAGUGGAGGGGCCGG [C9A G51C]	0.02
CCGCCUAAAACUGCCAAUGCCGGUCCCAAGCCCGGAUAAAAGUGGAGGGGUCGG [C9A G51U]	0.05
CCGCCUAAAACUGCCAAUGCCGGUCCCAAGCCCGGAUAAAAGUGGAGGGGACGG [C9A G51A]	0.13
CCGCCUAAAACUGCCAAUGCCGGUCCCAAGCCCGGAUAAAAGUGGAGGGAGCGG [C9A G50A]	0.13
CCGCCUAAAACUGCCAAUGCCGGUCCCAAGCCCGGAUAAAAGUGGAGGGCGCGG [C9A G50C]	0.38
CCGCCUAAAACUGCCAAUGCCGGUCCCAAGCCCGGAUAAAAGUGGAGGGUGCGG [C9A G50U]	0.5

Variant	self-cleavage
CCGCCUAAGACUGCCAAUGCCGAUCCCAAGCCCGGAUAAAAGUGGAGGGGGCGG [C9G G23A]	0.24
CCGCCUAAGACUGCCAAUGCCGCUCCCAAGCCCGGAUAAAAGUGGAGGGGGCGG [C9G G23C]	0.07
CCGCCUAAGACUGCCAAUGCCGUUCCCAAGCCCGGAUAAAAGUGGAGGGGGCGG [C9G G23U]	0.04
CCGCCUAAAACUGCCAAUGCCGGUCCCAAGCCCGGAUAAAAGUGGAGGGGGCGU [C9A G54U]	0.36
CCGCCUAAAACUGCCAAUGCCGGUCCCAAGCCCGGAUAAAAGUGGAGGGGGCGC [C9A G54C]	0.34
CCGCCUAAAACUGCCAAUGCCGGUCCCAAGCCCGGAUAAAAGUGGAGGGGGCGA [C9A G54A]	0.43
CCGCCUAAAACUGCCAACGCCGGUCCCAAGCCCGGAUAAAAGUGGAGGGGGCGG [C9A U18C]	0.19
CCGCCUAAAACUGCCAAAGCCGGUCCCAAGCCCGGAUAAAAGUGGAGGGGGCGG [C9A U18A]	0.47
CCGCCUAAAACUGCCAAGGCCGGUCCCAAGCCCGGAUAAAAGUGGAGGGGGCGG [C9A U18G]	0.31
CCGCCUAAGACUGCCAAUGCCGGUCCCAAGCCCGGAUAAAAGUGGAGGGGGCGC [C9G G54C]	0.77
CCGCCUAAGACUGCCAAUGCCGGUCCCAAGCCCGGAUAAAAGUGGAGGGGGCGA [C9G G54A]	0.71
CCGCCUAAGACUGCCAAUGCCGGUCCCAAGCCCGGAUAAAAGUGGAGGGGGCGU [C9G G54U]	0.73
CCGCCUAAAACUGCCAAUGCCGGUCCCAAGCCCGGAAAAAAGUGGAGGGGGCGG [C9A U37A]	0.28
CCGCCUAAAACUGCCAAUGCCGGUCCCAAGCCCGGAGAAAAGUGGAGGGGGCGG [C9A U37G]	0.53
CCGCCUAAAACUGCCAAUGCCGGUCCCAAGCCCGGACAAAAGUGGAGGGGGCGG [C9A U37C]	0.53
CCGCCUAAGACUGCCAAUGCCGGUCCCAAGCCCGGAUAAAAGUGGAGGGGACGG [C9G G51A]	0.23
CCGCCUAAGACUGCCAAUGCCGGUCCCAAGCCCGGAUAAAAGUGGAGGGGUCGG [C9G G51U]	0.12
CCGCCUAAGACUGCCAAUGCCGGUCCCAAGCCCGGAUAAAAGUGGAGGGGCCGG [C9G G51C]	0.06
CCGCCUAAAACUGCCAAUGCCGGUCCCAAGCCCGGAUAAAAGCGGAGGGGGCGG [C9A U43C]	0.07
CCGCCUAAAACUGCCAAUGCCGGUCCCAAGCCCGGAUAAAAGGGGAGGGGGCGG [C9A U43G]	0.14
CCGCCUAAAACUGCCAAUGCCGGUCCCAAGCCCGGAUAAAAGAGGAGGGGGCGG [C9A U43A]	0.37
CCGCCUAAGACUGCCAAGGCCGGUCCCAAGCCCGGAUAAAAGUGGAGGGGGCGG [C9G U18G]	0.73
CCGCCUAAGACUGCCAACGCCGGUCCCAAGCCCGGAUAAAAGUGGAGGGGGCGG [C9G U18C]	0.66
CCGCCUAAGACUGCCAAAGCCGGUCCCAAGCCCGGAUAAAAGUGGAGGGGGCGG [C9G U18A]	0.85

Source: the RNAGym collection of RNA variant scans (doi:10.1002/anie.201605470)
